Source: PubChem BioAssay
NOD2-RIPK2 inh: inhibitors of human NOD2-RIPK2 interaction; O43353; CHO BLA complementation NOD2-RIPK2, CCF4 ratio; inhibition, % at 4.98 µM; hit rate 0.38% among 360,000; in the data active = inhibition above about 21%;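 note: 0% = vehicle only and 100% = reference blocker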
MC4R ag barr: human MC4R agonism via beta-arrestin; hit rate 0.98% among 360,000; activation, % at 8.9 µM; U2OS MC4R beta-arrestin complementation, luminescence; percent of melanotan II response, DMSO zero;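 active = activation above a per-plate cutoff, the mean activation of sample wells on that plate plus 3 SD, cut at about 8% in these data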
MC4R antag cAMP: antagonists of human melanocortin 4 receptor (MC4R). P32245. MC4R-expressing cells, MTII-stimulated cAMP, LANCE TR-FRET. inhibition, % at 6.5 µM. hit rate 0.48% among 360,000;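 active = inhibition above its plate's cutoff, the mean of tested wells on that plate plus 3 SD, cut at about 29% in these data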;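 note: 0% = Melanotan II alone and 100% = Melanotan II plus saturating MCL0020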
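Assay system: human MC4R-expressing U2OS cells; reagent: Melanotan II stimulation of cells; dosing: 6.5 µM single dose; timing: compound 30 min, challenge 1 h, detection 1 h; signal: TR-FRET cAMP assay; replicates: one well per compound, no replicates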
TLR9-MyD88 block: inhibitors of human TLR9-MyD88 binding; CHO BLA complementation TLR9-MyD88, CCF4 FRET ratio; inhibition, % at 4.98 µM; hit rate 0.21% among 340,000; AID 504734;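 active = inhibition above the mean over all tested compounds plus 3 SD, cut at about 21% in these data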;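 note: 0% = DMSO only wells and 100% = clavulanate BLA inhibitor control wells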
beta cell repl: MIN6 beta-cell proliferation induction; MIN6 cells proliferation, ATPlite luminescence, 48 h; cells starved in 0.2% serum; 100% = growth in 10% serum; proliferation, % at 10 µM; hit rate 0.29% among 330,000;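 active = compounds whose signal lies at least 3.5 SD above the mean of all wells on their plate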;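 note: 0% = DMSO-treated cells in low-serum medium and 100% = 10% serum control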
TLR4-MyD88 BLA: blocks binding of human TLR4 to MyD88; hit rate 0.18% among 200,000; inhibition, % at 8.4 µM; O00206+Q99836; AID 861; HeLa CL3-4 TLR4/MyD88 BLA complementation, FRET ratio; in the data active = inhibition above about 25%;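 note: 0% = vehicle and 100% = reference inhibitor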
TLR4 MyD88 cnf: TLR4-MyD88 interaction inhibition confirmed. hit rate 50% among 350. AID 941. HeLa CL3-4 BLA complementation, CCF4 FRET ratio. inhibition, % at 8.4 µM. shares compounds with TLR4-MyD88 BLA;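 active = mean inhibition across three repeat runs above about 25% carried over from the earlier screen, limit read from the data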;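 note: plate controls were DMSO only for no effect and clavulanic acid blocking BLA at full dose for full effect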
BLA inhibitor ct: counter-screen for TLR4-MyD88 inhibitors: beta-lactamase reporter inhibitors; inhibition, % at 8.4 µM; HeLa BLA reporter, CCF4 FRET ratio; hit rate 63% among 350; AID 1237; shares compounds with TLR4-MyD88 BLA;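 active = mean inhibition over three repeats above about 26% taken from the earlier screen, limit read from the data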;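 note: HeLa cells stably expressing beta-lactamase reporter as counterscreen for TLR4-MyD88 inhibitors; 0% = DMSO and 100% = clavulanic acid full inhibition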
TLR9-MyD88 conf: TLR9-MyD88 interaction inhibition, confirmation. shares compounds with TLR9-MyD88 block. CHO TLR9/MyD88 BLA complementation, CCF4 FRET ratio. inhibition, % at 4.98 µM. hit rate 51% among 680. AID 540250;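 active = mean inhibition across three repeats above about 21% taken from the earlier screen, limit read from the data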;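 note: blue over green emission ratio reports constitutive TLR9 MyD88 association via BLA complementation; 0% = DMSO vehicle wells and 100% = clavulanate BLA inhibitor wells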
BLA nonselective: beta-lactamase reporter inhibition, counter-screen artifact; shares compounds with TLR9-MyD88 block; CHO-BLA cells, CCF4 FRET ratio, BLA reporter; inhibition, % at 4.98 µM; hit rate 7% among 680; AID 540251;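 active = mean inhibition above a 50% cutoff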;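 note: counterscreen of TLR9-MyD88 hits on CMV-driven BLA in CHO-K1 cells; 0% = DMSO alone and 100% = clavulanate blocking BLA; higher means less blue over green ratio so more BLA blockade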
TLR9 CHO tox: counter-screen for TLR9-MyD88 inhibitors: cytotoxicity in CHO cells. hit rate 39% among 680. luminescence. AID 588336. shares compounds with TLR9-MyD88 block. inhibition, % at 4.98 µM; in the data active = inhibition above about 11%
Numbers without * were called inactive; . = no result given. An excerpt weighted towards active compounds, which were near 2.1% of everything screened.

SMILES | NOD2-RIPK2 inh | MC4R ag barr | MC4R antag cAMP | TLR9-MyD88 block | beta cell repl | TLR4-MyD88 BLA | TLR4 MyD88 cnf | BLA inhibitor ct | TLR9-MyD88 conf | BLA nonselective | TLR9 CHO tox
O=c1oc2ccccc2c(N2CCCC2)c1CN1CCCC1 | 3 | 2 | -7 | -2 | -2 | -2 | . | . | . | . | .
COc1cccc(CNC23CC4CC(CC(C4)C2)C3)c1OCc1ccccc1 | -12 | 7 | 4 | 1 | -6 | -9 | . | . | . | . | .
CCc1cc2c(=O)c(-c3nc4ccccc4n3C)c(COCC(=O)O)oc2cc1OC(=O)C(C)(C)C | 1 | 0 | -1 | 49* | -1 | 43* | -6 | 13 | 2 | 0 | 3
Cn1c(=O)c([N+](=O)[O-])c(-n2ccnc2)c2ccccc21 | 5 | -3 | 24 | 4 | 3 | 25* | -5 | -13 | . | . | .
COc1ccc(F)cc1-c1cc(NC=O)c2ncc(-c3cc(OC)c(OC)c(OC)c3)n2c1 | 6 | 3 | -61 | . | . | . | . | . | . | . | .
COc1cccc(-c2cc(C(F)(F)F)c3c(N)c(C#N)sc3n2)c1 | . | . | . | . | 3 | 27* | 20 | 49* | . | . | .
Cc1cccnc1C(c1ccc(F)cc1)N(C)C(=O)C1CCN(CCCOc2ccc(F)cc2)CC1 (centres undefined) | 1 | -1 | -2 | . | . | . | . | . | . | . | .
CSCCC(NS(=O)(=O)c1ccc2c(c1)OCCO2)C(=O)N(C)Cc1ccccc1F (centres undefined) | -2 | 0 | 22 | -2 | 3 | . | . | . | . | . | .
Cc1cccc2cc(C#N)c(NCCNC(=O)NC3CCCCC3)nc12 | -10 | -2 | -10 | -2 | 2 | 25* | -11 | -3 | . | . | .
CCOC(=O)C1(C)NC(c2ccco2)C2C(=O)N(C)C(=O)C21 (centres undefined) | -1 | 2 | -5 | 6 | -2 | 0 | . | . | . | . | .
COc1ccccc1NS(=O)(=O)c1cc([N+](=O)[O-])ccc1N/N=C/c1c[nH]c2ccccc12 | 4 | 0 | 19 | 49* | -5 | 39* | 27* | 56* | 45* | 44 | 3
NCCCCCc1nnc(SCc2ccc(Cl)c(Cl)c2)o1 | 6 | 1 | 0 | 1 | -4 | -12 | . | . | . | . | .
CS(=O)(=O)c1nc(-c2ccccc2)cc(C(F)(F)F)n1 | 60* | -3 | 16 | 36* | -5 | 31* | 20 | -17 | 35* | 16 | 96*
COc1ccc(-c2cccc(C(=O)Nc3ccc(OC)c(OC)c3)c2)cc1 | -9 | 1 | -5 | 8 | 1 | 12 | . | . | . | . | .
CSc1cc(-c2ccccc2)n(Cc2c(Cl)cccc2Cl)c(=O)c1C#N | -7 | -1 | 0 | 1 | -3 | -2 | . | . | . | . | .
O=C(C1=NN(c2ccccc2)C2C(=O)N(c3cccc(Cl)c3)C(=O)C12)c1ccccc1 (centres undefined) | 35* | -1 | 0 | 28* | . | 46* | 27* | 45* | 25* | 28 | 3
CCc1nc2sc(C(C)=O)c(N)c2c2c1CCCC2 | -3 | 3 | -6 | . | 4 | . | . | . | . | . | .
N#Cc1cc(O)c(-n2nnc3ccccc32)cc1C#N | 2 | 4 | 22 | 0 | 0 | 6 | . | . | . | . | .
O=C(COC(=O)/C=C/c1ccc(Cl)cc1Cl)NCCC1=CCCCC1 | -2 | 0 | 4 | 1 | 0 | -10 | . | . | . | . | .
O=C(c1ccoc1)N1CCN(c2cc(-c3ccccc3)nc3cc(-c4ccccc4)nn23)CC1 | -4 | 1 | 17 | 3 | . | . | . | . | . | . | .
N#CC1CC(c2ccc([N+](=O)[O-])cc2)=NN1c1ccc([N+](=O)[O-])cc1 (centres undefined) | 7 | -2 | 14 | 16 | -4 | 56* | 56* | 83* | . | . | .
O=C(NCc1ccc2c(c1)OCO2)C1CC(=O)N(c2ccc(F)cc2)C1 (centres undefined) | 2 | -2 | -5 | -7 | 4 | 25* | -8 | 7 | . | . | .
COc1ccc(N(CC(=O)N/N=C/c2ccc(-c3ccc([N+](=O)[O-])cc3)o2)S(=O)(=O)c2ccc(C)cc2)cc1Cl | 17 | -1 | 0 | 64* | -2 | 71* | 65* | 95* | 59* | 61* | 5
CCC(C)[C@H](NC(=O)Nc1ccc(C)cc1C)C(=O)O (some centres undefined) | -7 | -3 | 6 | -3 | 0 | . | . | . | . | . | .
CCCCn1nc(-c2ccccc2)c2nc3ccccc3nc21 | . | . | . | . | -5 | 49* | 47* | 50* | . | . | .
SMILES | NOD2-RIPK2 inh | MC4R ag barr | MC4R antag cAMP | TLR9-MyD88 block | beta cell repl | TLR4-MyD88 BLA | TLR4 MyD88 cnf | BLA inhibitor ct | TLR9-MyD88 conf | BLA nonselective | TLR9 CHO tox
Cn1cccc1/C=C1\CCC/C(=C\c2cccn2C)C1=O | -5 | -3 | 3 | 23* | -6 | 35* | 20 | 45* | 26* | 23 | -3
O=C(CCN1CCOCC1)Nc1ccc2c(c1)CCC2 | -4 | 0 | 13 | 0 | -2 | 25* | -1 | 4 | . | . | .
CNC(=O)C[C@H]1C(=O)N(CCc2ccccc2)C[C@@H]1c1ccc(OC)cc1 | 0 | 0 | 10 | -4 | . | . | . | . | . | . | .
O=C(COC(=O)c1ccccc1O)NCC1COc2ccccc2O1 (centres undefined) | 1 | -1 | 3 | -7 | 0 | . | . | . | . | . | .
O=C1c2cccc3c([N+](=O)[O-])ccc(c23)C(=O)N1c1ccc(Cl)cn1 | 85* | 1 | -19 | 73* | -6 | 86* | 87* | 111* | 68* | 86* | 94*
N#Cc1sc2nc(-c3ccccc3)cc(-c3ccco3)c2c1N | 13 | 1 | 19 | 22* | -2 | 40* | 26* | 53* | 28* | 25 | -1
NC(=O)COc1ccc(C(=O)/C=C2/C(=O)Nc3ccccc32)cc1 | 6 | -2 | -18 | 0 | -4 | . | . | . | . | . | .
COc1cccc(/C=C2\C(=O)N(c3cccc(C)c3)C(=O)c3ccccc32)c1 | -12 | -2 | 14 | 24* | -6 | 29* | 41* | 38* | 46* | 47 | 4
CCCCn1c(N)c(N(C)C(=O)c2c(C)nn(-c3ccccc3)c2C)c(=O)[nH]c1=O | -9 | -1 | 1 | -1 | 1 | . | . | . | . | . | .
CCCSc1nnc(NC(=O)c2sc3nc(-c4cccs4)ccc3c2N)s1 | -3 | 0 | 18 | 21* | -4 | 30* | 7 | 31* | 23* | 22 | 0
